Rows were chosen to be rich in hits. Some 1.4% of all compounds tested hit in one or more screens of this group.
STAT3 inh-1 = IL-6 driven STAT3 reporter inhibitors, primary screen, U3A cells, luciferase, luminescence, MLSCN library; AID 862, 2007; IL-6 STAT3-luciferase reporter; host cell line lacks STAT1; inhibition, % at 5.5 µM; 0.89% of 190,000 active;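 active = inhibition above the mean inhibition across all screened compounds plus 3 SD, cut at about 44% in these data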;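 also: 0% = DMSO only wells and 100% = 100 µM nifuroxazide control wells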
Platelet DG rel = inhibitors of platelet dense granule secretion, primary screen, cell-based, MLPCN, human platelets. human platelet-rich plasma, SFLLRN dense granule ATP release, luminescence. inhibition, %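 (compounds screened at 7.5 µM in platelet-rich plasma)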. 0.22% of 300,000 active. AID 1663, 2009;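 active = mean replicate score, as percent of positive control, at or above 50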
STAT1 inh = STAT1 signaling inhibitors, primary screen, cell-based, HTS, luciferase reporter | AID 920, 2007 | 0.35% of 200,000 active | inhibition, % at 5.5 µM | NIH 3T3 STAT1-luciferase reporter, IFN-gamma, luminescence;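 active = inhibition above a set limit, the mean inhibition across all tested compounds plus 3 SD, cut at about 34% in these data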;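 also: 0% = IFN-gamma with DMSO and 100% = IFN-gamma with 300 µM nifuroxazide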
PERK inhibitor = block of dimerizer-induced PERK translation repression, primary screen, PERK inhibitor project, CHO PERK-DD cells, SEAP luminescence, HTS. CHO PERK-DD fusion, SEAP luminescence translation reporter. inhibition, % at 5.6 µM. 0.17% of 220,000 active. AID 1416, 2008. Eukaryotic translation initiation factor 2-alpha kinase 3 (Homo sapiens), Q9NZJ5;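 active = inhibition above the mean inhibition of all tested compounds plus 3 SD, set separately per screening campaign, cut at about 2.9% in these data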;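 also: PERK kinase domain activated by AP20187 dimerizer at 100 nM; 0% = DMSO with dimerizer and 100% = rapamycin at 8.4 µM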
Target sequence (Q9NZJ5 whole entry, looked up, the tested form may be a part): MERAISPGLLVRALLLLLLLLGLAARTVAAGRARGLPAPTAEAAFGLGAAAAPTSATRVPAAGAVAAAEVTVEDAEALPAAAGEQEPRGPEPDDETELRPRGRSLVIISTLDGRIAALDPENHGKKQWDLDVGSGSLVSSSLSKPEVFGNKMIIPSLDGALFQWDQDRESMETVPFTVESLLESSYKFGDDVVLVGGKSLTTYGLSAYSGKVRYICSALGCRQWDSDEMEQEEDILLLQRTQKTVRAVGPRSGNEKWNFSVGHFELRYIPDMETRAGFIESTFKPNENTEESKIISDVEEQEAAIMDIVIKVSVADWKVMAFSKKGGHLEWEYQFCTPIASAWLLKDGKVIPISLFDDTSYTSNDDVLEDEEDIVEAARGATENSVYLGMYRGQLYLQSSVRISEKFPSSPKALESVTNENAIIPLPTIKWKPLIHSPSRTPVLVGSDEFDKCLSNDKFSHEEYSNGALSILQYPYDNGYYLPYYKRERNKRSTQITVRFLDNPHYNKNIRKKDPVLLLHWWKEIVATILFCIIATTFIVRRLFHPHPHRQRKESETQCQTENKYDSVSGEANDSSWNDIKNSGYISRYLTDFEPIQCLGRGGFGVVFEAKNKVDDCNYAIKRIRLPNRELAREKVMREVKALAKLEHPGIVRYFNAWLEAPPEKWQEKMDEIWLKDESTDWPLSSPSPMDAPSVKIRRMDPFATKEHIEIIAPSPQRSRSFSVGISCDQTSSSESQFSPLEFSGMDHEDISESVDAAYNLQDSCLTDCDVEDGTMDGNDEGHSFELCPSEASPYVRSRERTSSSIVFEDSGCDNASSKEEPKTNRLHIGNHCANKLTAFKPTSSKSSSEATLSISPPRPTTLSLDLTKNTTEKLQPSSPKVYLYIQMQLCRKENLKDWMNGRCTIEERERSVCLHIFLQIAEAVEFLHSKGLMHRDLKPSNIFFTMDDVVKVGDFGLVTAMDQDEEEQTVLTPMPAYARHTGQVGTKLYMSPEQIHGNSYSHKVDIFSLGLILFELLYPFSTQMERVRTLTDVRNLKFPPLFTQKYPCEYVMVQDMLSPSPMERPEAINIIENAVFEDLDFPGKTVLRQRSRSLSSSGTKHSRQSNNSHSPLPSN
STAT3 activator = IL-6 driven STAT3 reporter potentiators, primary screen, U3A cells, luciferase, luminescence, MLSCN library. IL-6 STAT3-luciferase reporter; 100% = signal with IL-6 EC80 alone. activation (% of control), % at 5.6 µM. 0.91% of 190,000 active;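 active = activation above the screen-wide mean of compound activation plus 3 SD, cut at about 130% in these data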;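 also: 0% = background luminescence of wells with medium and substrate only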
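Material: STAT3-luciferase reporter U3A cells. Controls: IL-6-treated wells, 100% activation. Read-out: % activation versus median of IL-6-stimulated wells. Probe or stimulus: IL-6 stimulus at 33 ng/mL final. Timing: compound 1 h, then IL-6 6 h at 37 °C. Signal: reporter luminescence signal.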
STAT3 inh-2 = STAT3 reporter inhibitors, retest of hits, confirmation, U3A cells, luciferase, luminescence | 45% of 1,200 active | inhibition, % at 5.7 µM | shares compounds with STAT3 inh-1 | IL-6 STAT3 luciferase reporter; cell line lacks STAT1;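 active = inhibition above the hit cutoff computed for the primary STAT3 screen, cut at about 44% in these data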;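 also: 0% = IL-6 plus DMSO and 100% = IL-6 plus nifuroxazide control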
NFkB inh 2 = NF-kB reporter inhibitors in human cells, confirmation, counter-screen for STAT3 inhibitor project, cell-based, HEK293T, luciferase, TNF-alpha stimulus; shares compounds with STAT3 inh-1; TNF-alpha induced; inhibition, % at 5.7 µM; 36% of 1,200 active;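 active = inhibition above the mean of solvent-only control wells plus 3 SD, cutoff set per campaign, cut at about 13% in these data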;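 also: 0% = TNF-alpha with DMSO and 100% = TNF-alpha with MG high control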
STAT1 inh STAT3c = STAT1 reporter inhibitors, IFN-gamma induced, confirmation, counter-screen for STAT3 inhibitor project, cell-based, NIH 3T3, luciferase luminescence. shares compounds with STAT3 inh-1. NIH 3T3 STAT1-luciferase reporter. 27% of 1,200 active. inhibition, % at 5.7 µM;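 active = inhibition above the mean plus 3 SD of solvent-only control wells, limit set per screening run, cut at about 16% in these data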;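 also: 0% = DMSO with IFN-gamma and 100% = nifuroxazide control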
Numbers without * were called inactive.

How did COc1cc2c(cc1NC(=O)C(C)N1CCN(S(=O)(=O)c3ccc(C)c(C)c3)CC1)oc1ccccc12 (stereo not drawn) do in these assays?
STAT3 inh-1: -2.6; Platelet DG rel: -10.2; STAT1 inh: 0.9; PERK inhibitor: 0.3; STAT3 activator: 102.4

How did CC(=O)c1cn(CC(=O)Nc2ccc(C)c(C)c2)c2ccccc12 do in these assays?
STAT3 inh-1: 67.0*; Platelet DG rel: -4.7; STAT1 inh: 24.7; PERK inhibitor: -0.1; STAT3 activator: 45.8; STAT3 inh-2: 52.7*; NFkB inh 2: 19.1*; STAT1 inh STAT3c: 17.6*

Results for N/C(=N\NC(=O)c1cccc(F)c1)c1cc2ccccc2oc1=O ?
Platelet DG rel: 1.8; PERK inhibitor: 1.0

What do the screens show for `Cc1ccc(-n2ncc3c2CC(C)(C)CC3NC(=O)CCc2c(C)noc2C)cc1` (stereo not drawn)?
Platelet DG rel: -0.4

What do the screens show for `COc1ccc(OC(=O)c2ccc3nsnc3c2)cc1`?
STAT3 inh-1: 0.2; Platelet DG rel: -3.6; STAT1 inh: 6.7; PERK inhibitor: 0.1; STAT3 activator: 100.0

How did CCCOc1ccc(/C=C/C(=O)Nc2ccc([N+](=O)[O-])cc2)cc1 do in these assays?
STAT3 inh-1: 72.0*; STAT1 inh: -3.4; PERK inhibitor: 2.2; STAT3 activator: 46.3; STAT3 inh-2: 36.0; NFkB inh 2: 15.3*; STAT1 inh STAT3c: -11.0

What do the screens show for `c1ccc2sc(-c3ccc4c(c3)OCO4)nc2c1`?
STAT3 inh-1: 70.3*; STAT1 inh: 4.4; PERK inhibitor: -0.4; STAT3 activator: 41.3; STAT3 inh-2: 25.2; NFkB inh 2: 7.1; STAT1 inh STAT3c: -68.0

What do the screens show for `COc1ccc2[nH]c3c(c2c1)CCn1c-3nc2ccccc2c1=O`?
STAT3 inh-1: 51.3*; STAT1 inh: -54.7; PERK inhibitor: -1.4; STAT3 activator: 60.7; STAT3 inh-2: 14.4; NFkB inh 2: -32.3; STAT1 inh STAT3c: -178.5

What do the screens show for `Cc1ccc(S(=O)(=O)NCc2ccncc2)c(C)c1C`?
STAT3 inh-1: 81.1*; Platelet DG rel: -3.3; STAT1 inh: 28.6; PERK inhibitor: -0.5; STAT3 activator: 32.5; STAT3 inh-2: 81.9*; NFkB inh 2: 25.8*; STAT1 inh STAT3c: 14.3

What do the screens show for `O=C1c2ccccc2C(=O)N1Cc1cnc(N2CCN(c3ccccc3)CC2)s1`?
STAT3 inh-1: 12.5; Platelet DG rel: 6.2; STAT1 inh: -7.1; PERK inhibitor: 0.7; STAT3 activator: 93.5

Results for Cc1cc(Cl)c(S(=O)(=O)N2CCN(c3ccc(F)cc3)CC2)cc1OCC(=O)NC1CCCCC1 ?
STAT3 inh-1: 88.4*; Platelet DG rel: 1.7; STAT1 inh: 17.7; PERK inhibitor: -0.3; STAT3 activator: 27.3; STAT3 inh-2: 84.6*; NFkB inh 2: 35.1*; STAT1 inh STAT3c: 9.6

What do the screens show for `NC(=O)c1ccccc1N/C=C/C(=O)c1ccccc1`?
STAT3 inh-1: 49.0*; Platelet DG rel: 27.8; STAT1 inh: 9.2; PERK inhibitor: -0.1; STAT3 activator: 61.2; STAT3 inh-2: 16.6; NFkB inh 2: -23.1; STAT1 inh STAT3c: -132.2

What do the screens show for `Cc1ccc(OC(=O)c2ccc3nc(C)sc3c2)cc1`?
STAT3 inh-1: 56.9*; Platelet DG rel: 4.4; STAT1 inh: 24.0; PERK inhibitor: -0.4; STAT3 activator: 52.4; STAT3 inh-2: -11.8; NFkB inh 2: -26.7; STAT1 inh STAT3c: -49.4

What do the screens show for `O=C(C[C@H]1C(=O)N(CCc2ccccc2)C[C@@H]1Cc1ccccc1)Nc1ccccc1`?
Platelet DG rel: -0.8

How did CCOc1ccc(Nc2cc(C)nc3nc(C)nn23)cc1 do in these assays?
STAT3 inh-1: 10.1; Platelet DG rel: 0.1; STAT1 inh: -1.6; PERK inhibitor: 1.6; STAT3 activator: 91.2

How did O=C(NC1=NCCS1)c1cc2ccccc2o1 do in these assays?
STAT3 inh-1: 63.6*; Platelet DG rel: 11.9; STAT1 inh: 4.3; PERK inhibitor: 0.9; STAT3 activator: 50.3; STAT3 inh-2: 27.3; NFkB inh 2: -10.3; STAT1 inh STAT3c: -72.3

What do the screens show for `Cc1sc2ncnc(N3CCN(c4ncccn4)CC3)c2c1C`?
STAT3 inh-1: 22.9; Platelet DG rel: -0.2; STAT1 inh: 10.5; PERK inhibitor: -1.1; STAT3 activator: 83.2

What do the screens show for `CCOC(=O)CS(=O)(=O)c1ccccc1`?
STAT3 inh-1: -3.2; Platelet DG rel: 0.5; STAT1 inh: -4.9; PERK inhibitor: 1.5; STAT3 activator: 104.9

Results for CCOC(=O)N1CCN(C(=O)c2cc3c(s2)-c2ccccc2OC3)CC1 ?
STAT3 inh-1: 5.4; Platelet DG rel: 1.7; STAT1 inh: 5.3; PERK inhibitor: -0.2; STAT3 activator: 99.9

Results for O=C1C2C3c4ccccc4C(c4ccccc43)[C@@H]2c2nc3ccccc3n21 (stereo partly drawn) ?
STAT3 inh-1: 48.0*; Platelet DG rel: -0.6; STAT1 inh: -1.7; PERK inhibitor: -0.9; STAT3 activator: 60.9; STAT3 inh-2: 57.1*; NFkB inh 2: 7.6; STAT1 inh STAT3c: -1.4

What do the screens show for `Oc1ccc(-c2n[nH]c(=S)n2-c2ccc3c(c2)OCCO3)c(O)c1`?
STAT3 inh-1: 47.5*; Platelet DG rel: 4.1; STAT1 inh: 7.9; PERK inhibitor: -0.3; STAT3 activator: 61.8; STAT3 inh-2: 43.5*; NFkB inh 2: 10.7; STAT1 inh STAT3c: 0.7

Results for Nc1cc(-c2ccccc2)nn1Cc1ccc(Cl)cc1 ?
STAT3 inh-1: 49.3*; Platelet DG rel: 4.1; STAT1 inh: -3.4; PERK inhibitor: -0.3; STAT3 activator: 63.7; STAT3 inh-2: 45.3*; NFkB inh 2: 0.4; STAT1 inh STAT3c: -14.7

Results for CC(Oc1ccc(Cl)cc1Cl)C(=O)Nc1ccc2oc(-c3ccncc3)nc2c1 (stereo not drawn) ?
STAT3 inh-1: 49.8*; Platelet DG rel: -1.5; STAT1 inh: -7.3; PERK inhibitor: 1.2; STAT3 activator: 60.5; STAT3 inh-2: 49.9*; NFkB inh 2: 0.2; STAT1 inh STAT3c: -10.4

How did Cn1c(O)c(N=Nc2ccccc2)c2ccccc21 do in these assays?
Platelet DG rel: 1.8

What do the screens show for `Cc1ccc(-c2nc3cc(NC(=O)C(C)C)ccc3o2)cc1`?
STAT3 inh-1: 45.2*; Platelet DG rel: -9.0; STAT1 inh: -95.4; PERK inhibitor: 0.2; STAT3 activator: 63.4; STAT3 inh-2: -0.9; NFkB inh 2: -37.6; STAT1 inh STAT3c: -216.5

Results for COc1ccccc1NC(=O)c1ccc(NC(=O)CN2C(=O)CN(C)C2=O)cc1 ?
STAT3 inh-1: 1.0; Platelet DG rel: 0.2; STAT1 inh: 1.3; PERK inhibitor: 0.9; STAT3 activator: 102.3

What do the screens show for `Cc1cnc(C(=O)N2CCc3c([nH]c4ccccc34)C2c2ccc(F)cc2)cn1` (stereo not drawn)?
STAT3 inh-1: -11.6; Platelet DG rel: 3.8; STAT1 inh: -7.1; PERK inhibitor: 0.7; STAT3 activator: 115.8

What do the screens show for `Nc1cc(-c2cccc(Br)c2)nn1Cc1ccccc1`?
STAT3 inh-1: 8.8; Platelet DG rel: -10.0; STAT1 inh: -10.4; PERK inhibitor: 0.3; STAT3 activator: 95.7
